Laboratory results from ChEMBL document CHEMBL1123129, “Hypolipidemic activity of indan-1,3-dione derivatives in rodents” (J Med Chem, 1985).

Tests used:
[1] = biological target: Acetyl-CoA carboxylase 1 (Mus musculus) (UniProt Q5SWU9); experiment: In Vitro evaluation for the CF1 liver enzyme activity on Acetyl-CoA carboxylase at concentration 200 uM
Method in brief: (§1)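 Liver was taken from CF1 male mice and made into 10% homogenates, which were incubated with test compound at 50, 100 or 200 µM. Each enzyme was assayed by its literature method, and protein was measured by Lowry. N = 6. Activity is expressed as % of untreated control ± SD.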

Rattus norvegicus [2] = experiment: Compound was evaluated for the hypolipidemic activity in Sprague-Dawley rats at a dose of 20 mg/kg orally for Serum triglyceride at 16th day; type: functional; settings: route oral
Method in brief: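 Sprague–Dawley male rats (~350 g) received 20 mg/kg per day orally, with 1% CMC as the vehicle control; N = 6. Tail-vein blood was taken between 8:00 and 9:30 a.m. on days 9 and 16 and spun for 3 min to obtain serum. Cholesterol was measured by a modified Liebermann–Burchard reaction and triglyceride by kit. Values are % control ± SD; significance by Student's t test.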

[3] = biological target: T1, 3-hydroxy-3-methylglutaryl-coenzyme A reductase (Mus musculus) (UniProt Q01237); experiment: In Vitro evaluation for the CF1 liver enzyme activity on HMG CoA reductase at concentration 200 uM; method in brief: as §1
T1 sequence (whole entry): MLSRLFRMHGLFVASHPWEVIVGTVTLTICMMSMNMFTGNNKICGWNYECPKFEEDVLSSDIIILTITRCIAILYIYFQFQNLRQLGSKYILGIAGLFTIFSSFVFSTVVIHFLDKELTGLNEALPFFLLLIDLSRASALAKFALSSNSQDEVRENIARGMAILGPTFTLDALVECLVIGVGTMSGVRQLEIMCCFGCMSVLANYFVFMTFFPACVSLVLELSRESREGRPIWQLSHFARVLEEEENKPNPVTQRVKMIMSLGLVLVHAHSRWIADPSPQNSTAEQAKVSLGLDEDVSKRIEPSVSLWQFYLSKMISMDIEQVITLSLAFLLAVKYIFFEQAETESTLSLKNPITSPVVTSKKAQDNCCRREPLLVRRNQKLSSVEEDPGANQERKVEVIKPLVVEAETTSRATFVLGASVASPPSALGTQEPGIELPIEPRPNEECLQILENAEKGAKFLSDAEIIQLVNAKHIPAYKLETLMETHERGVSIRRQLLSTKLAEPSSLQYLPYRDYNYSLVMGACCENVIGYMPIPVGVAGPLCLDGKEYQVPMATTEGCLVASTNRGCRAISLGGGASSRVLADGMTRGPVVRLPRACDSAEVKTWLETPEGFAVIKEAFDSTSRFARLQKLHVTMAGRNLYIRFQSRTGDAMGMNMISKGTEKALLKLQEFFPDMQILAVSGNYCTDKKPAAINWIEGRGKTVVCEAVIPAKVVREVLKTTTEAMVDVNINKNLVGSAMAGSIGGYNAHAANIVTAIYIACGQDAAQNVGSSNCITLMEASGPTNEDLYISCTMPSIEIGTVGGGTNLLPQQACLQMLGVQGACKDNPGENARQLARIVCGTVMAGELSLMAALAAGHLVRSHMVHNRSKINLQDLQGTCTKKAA

[4] = biological target: T2, Sterol O-acyltransferase 1 (Mus musculus) (UniProt Q61263); experiment: In Vitro evaluation for the CF1 liver enzyme activity on Acyl cholesterol acyltransferase at concentration 200 uM; type: functional, tissue-based; method in brief: as §1
T2 sequence (whole entry): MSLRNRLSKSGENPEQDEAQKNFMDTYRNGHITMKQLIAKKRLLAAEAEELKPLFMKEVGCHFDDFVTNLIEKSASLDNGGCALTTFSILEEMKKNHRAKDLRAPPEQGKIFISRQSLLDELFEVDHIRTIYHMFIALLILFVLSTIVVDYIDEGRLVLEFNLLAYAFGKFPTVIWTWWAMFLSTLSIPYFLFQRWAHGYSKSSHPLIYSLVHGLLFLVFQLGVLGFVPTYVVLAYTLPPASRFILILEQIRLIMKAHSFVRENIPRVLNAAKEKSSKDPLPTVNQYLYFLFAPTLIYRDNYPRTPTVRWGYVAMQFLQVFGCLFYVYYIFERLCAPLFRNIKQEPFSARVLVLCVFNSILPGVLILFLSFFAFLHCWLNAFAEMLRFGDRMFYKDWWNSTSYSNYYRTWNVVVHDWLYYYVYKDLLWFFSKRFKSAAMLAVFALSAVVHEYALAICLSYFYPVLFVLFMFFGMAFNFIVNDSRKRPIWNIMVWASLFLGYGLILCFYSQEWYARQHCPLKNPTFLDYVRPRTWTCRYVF

Rattus norvegicus [5] = experiment: Compound was evaluated for the hypolipidemic activity at 20 mg/kg per day orally for 14 days on neutral lipid content in rat liver; type: functional; settings: route oral
Method in brief: (§2)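 Male Sprague–Dawley rats were dosed orally for 14 days. Liver, small intestine and a 24-h fecal collection were lipid-extracted. Extracts were assayed for cholesterol (modified Liebermann–Burchard), triglyceride (enzymatic kit), neutral lipids, phospholipids and protein. Values are % of 1% CMC vehicle control, mean ± SD, N = 6.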

Rattus norvegicus [6] = experiment: Compound was evaluated for the hypolipidemic activity at 20 mg/kg per day orally for 14 days on cholesterol content in rat small intestine.; type: functional; settings: route oral; method in brief: as §2
Mus musculus [7] = experiment: In Vivo effect for the hypolipidemic activity on Acetyl-CoA carboxylase in CF1 mice after 16 days administered orally at a dose of 60 mg/kg; type: functional; settings: route oral
Method in brief: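 CF1 male mice are dosed orally at 10–60 mg/kg per day for 16 days, with 1% CMC as the control vehicle. Liver is homogenized at 10% in 0.25 M sucrose + 0.001 M EDTA, pH 7.2. Enzymes are assayed by literature methods, with Lowry protein. Activity is given as % of control (X ± SD, N = 6), with p from Student's t test.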

[8] = biological target: T1, 3-hydroxy-3-methylglutaryl-coenzyme A reductase (Mus musculus); experiment: In Vitro evaluation for the CF1 liver enzyme activity on HMG-CoA reductase at concentration 50 uM; method in brief: as §1
Rattus norvegicus [9] = experiment: Compound was evaluated for the hypolipidemic activity at 20 mg/kg per day orally for 14 days on neutral lipids content in rat LDL; type: functional; settings: route oral
Method in brief: (§3)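 Male Sprague–Dawley rats (~300 g) were dosed orally each day. Blood was drawn from the abdominal vein. Lipoprotein fractions (chylomicron, VLDL, LDL, HDL) were separated by the Hatch–Lees and Havel methods. Each fraction was assayed for cholesterol, triglyceride (enzymatic kit), neutral lipids, phospholipids and Lowry protein. Values are % of 1% CMC vehicle control, N = 6.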

Rattus norvegicus [10] = experiment: Compound was evaluated for the hypolipidemic activity at 20 mg/kg per day orally for 14 days on protein content in rat HDL; type: functional; settings: route oral; method in brief: as §3
Mus musculus [11] = experiment: Hypolipidemic activity in CF1 male mice at a dose of 20 mg/kg per day, serum cholesterol measured on the 9th day; type: functional
Method in brief: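 CF1 male mice (~30 g) were given 20 mg/kg per day ip at 11:00 a.m.; N = 6 per group. Tail-vein serum was collected in nonheparinized microcapillaries. Cholesterol was measured on days 9 and 16 by modified Liebermann–Burchard on duplicate 25 µL samples. Triglyceride was measured on day 16 in a separate group, duplicate 50 µL. Values are % control ± SD; Student's t test.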

Mus musculus [12] = organism: Mus musculus; experiment: In Vitro evaluation for the CF1 liver enzyme activity on Mitochondrial citrate exchange at concentration 50 uM; type: functional
Method in brief: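 Mouse liver enzymes assayed in vitro on 10% homogenates of CF1 male mouse liver, with test drug added at 50–200 μM. Each enzyme follows a published procedure. Protein is measured by Lowry. Activity is given as % of untreated control (X ± SD, N = 6).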

- Control [1]: 67%
- Control [3]: 105%
- Control [4]: 60%
- Control [8]: 107%
SMILES: COc1ccc(C2C(=O)c3ccccc3C2=O)cc1 [ANISINDIONE]
- Control (Rattus norvegicus [2]): 59%
- Control (Rattus norvegicus [5]): 84%
- Control (Rattus norvegicus [6]): 87%
- Control (Mus musculus [7]): 97%
- Control (Rattus norvegicus [9]): 69%
- Control (Rattus norvegicus [10]): 107%
- Serum cholesterol, % of control (Mus musculus [11]): 58%
- Control (Mus musculus [12]): 36%
